Assay results published in ChEMBL document CHEMBL4706507, “Chromones bearing amino acid residues: Easily accessible and potent inhibitors of the breast cancer resistance protein ABCG2” (Eur J Med Chem, 2020).

What was measured:
[1] = target: T1, Broad substrate specificity ATP-binding cassette transporter ABCG2 (Homo sapiens, UniProt Q9UNQ0); assay: (§1) Inhibition of ABCG2 (unknown origin) in HEK293 cells assessed as maximal inhibition of mitoxantrone efflux at 1 uM by fluorescence based flow cytometry relative to control; type: cell-based; settings: hek293, 1 µM
T1 sequence (Q9UNQ0 whole entry): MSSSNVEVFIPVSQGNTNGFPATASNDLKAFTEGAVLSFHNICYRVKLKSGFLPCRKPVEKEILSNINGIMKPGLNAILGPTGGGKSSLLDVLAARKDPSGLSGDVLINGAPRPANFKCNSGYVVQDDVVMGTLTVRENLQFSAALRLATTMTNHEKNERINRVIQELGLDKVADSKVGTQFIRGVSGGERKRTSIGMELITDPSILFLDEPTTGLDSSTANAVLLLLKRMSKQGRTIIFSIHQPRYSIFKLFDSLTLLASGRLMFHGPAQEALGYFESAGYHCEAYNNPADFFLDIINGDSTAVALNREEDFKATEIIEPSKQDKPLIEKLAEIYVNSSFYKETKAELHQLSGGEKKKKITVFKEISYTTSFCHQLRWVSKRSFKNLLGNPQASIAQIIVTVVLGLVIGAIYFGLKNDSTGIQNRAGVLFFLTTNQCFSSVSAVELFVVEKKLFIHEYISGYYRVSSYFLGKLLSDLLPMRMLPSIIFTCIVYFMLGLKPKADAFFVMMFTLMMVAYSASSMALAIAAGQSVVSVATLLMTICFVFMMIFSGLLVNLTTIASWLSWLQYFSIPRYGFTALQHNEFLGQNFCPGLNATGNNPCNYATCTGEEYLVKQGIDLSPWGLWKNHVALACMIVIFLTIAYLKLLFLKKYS
In short: (§2)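 Efflux assay in HEK293-ABCG2 cells, with parental HEK293 cells as negative control. Cells seeded at 5×10^4/well overnight, then given compound plus 4 µM mitoxantrone (0.5% DMSO) for 30 min at 37 °C. Cells washed, trypsinized and resuspended in cold DPBS with 2% BSA.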

[2] = target: T1, Broad substrate specificity ATP-binding cassette transporter ABCG2; assay: Inhibition of ABCG2 (unknown origin) in HEK293 cells assessed as maximal inhibition of mitoxantrone efflux by fluorescence based flow cytometry; type: cell-based; in short: as §2
[3] = Cytotoxicity against human HEK293 cells assessed as cell viability at 20 uM measured after 72 hrs by MTT assay; type: cell-based; settings: read-out: Activity
[4] = target: T1, Broad substrate specificity ATP-binding cassette transporter ABCG2; assay: Inhibition of ABCG2 (unknown origin) expressed in HEK293 cells assessed as maximal inhibition at 1 uM by FACS based flow cytometry; settings: hek293, 1 µM
[5] = target: T2, ABCB1 (Homo sapiens, UniProt P08183); assay: Inhibition of ABCB1 (unknown origin) expressed in NIH/3T3 cells assessed as maximal inhibition at 1 uM by FACS based flow cytometry
[6] = target: T2, ABCB1; assay: Inhibition of ABCB1 (unknown origin) expressed in NIH/3T3 cells assessed as maximal inhibition at 10 uM by FACS based flow cytometry
[7] = target: T3, ABCC1 (MRP1) (Homo sapiens, UniProt P33527); assay: Inhibition of ABCC1 (unknown origin) expressed in Flp-In-293 cells assessed as maximal inhibition at 1 uM by FACS based flow cytometry
[8] = target: T3, ABCC1 (MRP1); assay: Inhibition of ABCC1 (unknown origin) expressed in Flp-In-293 cells assessed as maximal inhibition at 10 uM by FACS based flow cytometry
[9] = Cytotoxicity against human HEK293 cells assessed as cell viability at 10 uM measured after 72 hrs by MTT assay; type: cell-based; settings: read-out: Activity
[10] = target: T4, ABCG2 (Homo sapiens, UniProt Q9UNQ0); assay: as §1; type: cell-based; settings: HEK293 cells with ABCG2, probe mitoxantrone, read-out: Imax; in short: as §2
T4 sequence (Q9UNQ0 whole entry): T1 sequence (Q9UNQ0 whole entry)

T3 sequence (P33527 whole entry): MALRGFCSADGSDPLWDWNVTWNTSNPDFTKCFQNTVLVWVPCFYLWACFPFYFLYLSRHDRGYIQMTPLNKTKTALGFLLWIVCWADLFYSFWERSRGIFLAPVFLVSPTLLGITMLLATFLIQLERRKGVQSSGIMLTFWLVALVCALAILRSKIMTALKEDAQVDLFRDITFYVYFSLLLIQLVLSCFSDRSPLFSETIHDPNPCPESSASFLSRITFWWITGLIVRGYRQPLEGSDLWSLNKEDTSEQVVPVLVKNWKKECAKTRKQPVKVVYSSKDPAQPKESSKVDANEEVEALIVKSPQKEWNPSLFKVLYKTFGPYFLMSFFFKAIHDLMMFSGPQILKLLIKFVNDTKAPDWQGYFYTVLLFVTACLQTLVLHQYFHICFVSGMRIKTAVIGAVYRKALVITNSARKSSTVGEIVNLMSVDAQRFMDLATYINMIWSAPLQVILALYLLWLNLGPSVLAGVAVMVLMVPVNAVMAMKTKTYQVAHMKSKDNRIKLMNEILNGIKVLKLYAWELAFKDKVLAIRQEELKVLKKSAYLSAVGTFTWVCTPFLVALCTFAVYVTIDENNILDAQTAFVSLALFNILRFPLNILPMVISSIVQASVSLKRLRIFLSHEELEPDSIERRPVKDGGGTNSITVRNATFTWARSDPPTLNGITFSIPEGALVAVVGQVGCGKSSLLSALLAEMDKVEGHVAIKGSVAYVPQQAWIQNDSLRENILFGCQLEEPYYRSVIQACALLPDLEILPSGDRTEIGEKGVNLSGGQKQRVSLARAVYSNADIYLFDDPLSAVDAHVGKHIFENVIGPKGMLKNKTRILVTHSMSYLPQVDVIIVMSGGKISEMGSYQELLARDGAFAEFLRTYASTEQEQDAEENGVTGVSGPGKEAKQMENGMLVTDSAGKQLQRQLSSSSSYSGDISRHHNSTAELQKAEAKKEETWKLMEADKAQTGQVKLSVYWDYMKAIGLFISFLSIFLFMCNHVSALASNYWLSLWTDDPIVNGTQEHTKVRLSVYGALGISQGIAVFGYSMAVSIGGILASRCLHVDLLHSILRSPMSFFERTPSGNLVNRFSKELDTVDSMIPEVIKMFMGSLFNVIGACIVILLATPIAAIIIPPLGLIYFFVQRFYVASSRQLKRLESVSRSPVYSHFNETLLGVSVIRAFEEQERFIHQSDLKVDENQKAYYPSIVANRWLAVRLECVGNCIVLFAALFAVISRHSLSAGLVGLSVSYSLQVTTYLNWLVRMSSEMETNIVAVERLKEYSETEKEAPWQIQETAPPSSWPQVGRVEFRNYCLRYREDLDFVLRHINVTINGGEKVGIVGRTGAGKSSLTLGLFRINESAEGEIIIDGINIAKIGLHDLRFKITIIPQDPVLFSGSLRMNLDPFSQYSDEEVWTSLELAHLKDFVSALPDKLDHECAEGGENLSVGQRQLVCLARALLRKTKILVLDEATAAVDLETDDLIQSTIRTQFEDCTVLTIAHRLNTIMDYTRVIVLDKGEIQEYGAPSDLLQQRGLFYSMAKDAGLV
T2 sequence (P08183 whole entry): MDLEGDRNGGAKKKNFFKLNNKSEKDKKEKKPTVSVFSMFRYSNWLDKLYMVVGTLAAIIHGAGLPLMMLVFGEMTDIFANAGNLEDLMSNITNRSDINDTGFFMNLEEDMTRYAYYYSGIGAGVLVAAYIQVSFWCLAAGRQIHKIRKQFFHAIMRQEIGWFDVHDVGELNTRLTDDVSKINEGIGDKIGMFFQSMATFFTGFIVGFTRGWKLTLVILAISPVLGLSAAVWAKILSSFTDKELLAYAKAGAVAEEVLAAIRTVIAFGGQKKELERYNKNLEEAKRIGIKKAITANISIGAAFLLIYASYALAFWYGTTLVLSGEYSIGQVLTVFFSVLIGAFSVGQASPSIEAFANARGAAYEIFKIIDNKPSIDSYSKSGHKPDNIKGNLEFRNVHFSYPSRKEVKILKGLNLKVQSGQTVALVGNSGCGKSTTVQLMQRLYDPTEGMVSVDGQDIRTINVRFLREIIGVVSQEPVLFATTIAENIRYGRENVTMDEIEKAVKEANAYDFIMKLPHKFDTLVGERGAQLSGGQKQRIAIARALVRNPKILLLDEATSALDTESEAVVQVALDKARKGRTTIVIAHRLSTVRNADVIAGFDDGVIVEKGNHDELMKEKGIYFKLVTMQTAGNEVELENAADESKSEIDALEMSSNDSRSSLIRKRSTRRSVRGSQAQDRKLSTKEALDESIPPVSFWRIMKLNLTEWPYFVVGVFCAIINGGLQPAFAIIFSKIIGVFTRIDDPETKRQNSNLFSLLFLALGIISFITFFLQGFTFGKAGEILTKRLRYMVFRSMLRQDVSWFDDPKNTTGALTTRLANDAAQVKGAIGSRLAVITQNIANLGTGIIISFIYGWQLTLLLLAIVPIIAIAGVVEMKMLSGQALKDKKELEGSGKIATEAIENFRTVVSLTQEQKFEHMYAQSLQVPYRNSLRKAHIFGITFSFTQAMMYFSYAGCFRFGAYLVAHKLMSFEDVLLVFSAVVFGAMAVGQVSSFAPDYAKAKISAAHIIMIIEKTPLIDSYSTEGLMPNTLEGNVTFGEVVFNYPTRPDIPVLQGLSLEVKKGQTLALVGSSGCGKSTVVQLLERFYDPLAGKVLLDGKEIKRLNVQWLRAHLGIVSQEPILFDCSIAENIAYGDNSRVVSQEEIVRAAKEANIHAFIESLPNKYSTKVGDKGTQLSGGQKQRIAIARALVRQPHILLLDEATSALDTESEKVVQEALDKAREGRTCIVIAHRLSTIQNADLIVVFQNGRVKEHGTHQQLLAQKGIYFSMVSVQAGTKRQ

CC[C@@H](C)[C@H](NC(=O)c1cc(=O)c2c(OCc3ccccc3Br)cccc2o1)C(=O)N[C@@H](CC(C)C)C(=O)OC gave an Imax [1] of 83%, an EC50 [2] of 70 nM and a viability at 72 h, 20 µM [3] of 104%. The “inhibition (INH)” value [4] was 83%, the inhibition at 1 µM [5] was 2% and the inhibition at 10 µM [6] was 2%. For the same molecule, the inhibition at 1 µM [7] was 10% and the inhibition at 10 µM [8] was 13%.

CC[C@@H](C)[C@H](NC(=O)c1cc(=O)c2c(OCc3ccc(Br)cc3)cccc2o1)C(=O)N[C@@H](CC(C)C)C(=O)OC showed an Imax [1] of 52%, an EC50 [2] of 110 nM and a viability at 72 h, 20 µM [3] of 101%. The “inhibition (INH)” value [4] was 52%, the inhibition at 1 µM [5] was 4% and the inhibition at 10 µM [6] was 6%. The inhibition at 1 µM [7] was 11%.

For COC(=O)[C@@H](NC(=O)c1cc(=O)c2c(OCc3ccccc3Br)cccc2o1)C(C)C, the Imax [1] was 87%, the EC50 [2] was 50 nM and the viability at 72 h, 10 µM [9] was 76%. For the same molecule, the “inhibition (INH)” value [4] was 87%, the inhibition at 1 µM [5] was 8% and the inhibition at 10 µM [6] was 7%. For the same molecule, the inhibition at 1 µM [7] was 13%.

With COC(=O)[C@H](CC(C)C)NC(=O)c1cc(=O)c2c(OCc3ccccc3Br)cccc2o1 the Imax [1] was 115%, the EC50 [2] was 140 nM and the viability at 72 h, 10 µM [9] was 87%. For the same molecule, the “inhibition (INH)” value [4] was 115%, the inhibition at 1 µM [5] was 7% and the inhibition at 10 µM [6] was 5%. For the same molecule, the inhibition at 1 µM [7] was 20%.

COC(=O)[C@@H](Cc1c[nH]c2ccccc12)NC(=O)c1cc(=O)c2c(OCc3ccc(Br)cc3)cccc2o1 showed an Imax [1] of 85%, an EC50 [2] of 290 nM and a viability at 72 h, 10 µM [9] of 102%. For the same molecule, the “inhibition (INH)” value [4] was 85%, the inhibition at 1 µM [5] was 7% and the inhibition at 10 µM [6] was 6%. It also gave an inhibition at 1 µM [7] of 11.9%.

With COC(=O)[C@H](Cc1c[nH]c2ccccc12)NC(=O)c1cc(=O)c2c(OCc3ccc(Br)cc3)cccc2o1 the Imax [1] was 96%, the EC50 [2] was 480 nM and the viability at 72 h, 10 µM [9] was 77%. For the same molecule, the “inhibition (INH)” value [4] was 96%, the inhibition at 1 µM [5] was 7% and the inhibition at 10 µM [6] was 6%. It also gave an inhibition at 1 µM [7] of 10.3%.

For CC[C@@H](C)[C@H](NC(=O)c1cc(=O)c2c(OCc3ccccc3Br)cccc2o1)C(=O)OC, the Imax [1] was 78%, the EC50 [2] was 100 nM and the “inhibition (INH)” value [4] was 78%. The inhibition at 1 µM [7] was 5%.

CC[C@@H](C)[C@H](NC(=O)c1cc(=O)c2c(OCc3ccc(Br)cc3)cccc2o1)C(=O)N[C@H](C(=O)OC)C(C)C showed an Imax [1] of 72%, an EC50 [2] of 250 nM and a viability at 72 h, 20 µM [3] of 89%. For the same molecule, the “inhibition (INH)” value [4] was 72%, the inhibition at 1 µM [5] was 2% and the inhibition at 10 µM [6] was 11%. It also gave an inhibition at 1 µM [7] of 12%.

In the case of COC(=O)[C@H](Cc1ccccc1)NC(=O)c1cc(=O)c2c(OCc3ccccc3Br)cccc2o1, the EC50 [2] is reported as 100 nM, the viability at 72 h, 10 µM [9] is reported as 82% and the inhibition at 1 µM [5] is reported as 5%. For the same molecule, the inhibition at 10 µM [6] was 6% and the inhibition at 1 µM [7] was 26%.

CC[C@@H](C)[C@H](NC(=O)c1cc(=O)c2c(OCc3ccc(Br)cc3)cccc2o1)C(=O)OC showed an Emax at 1 µM [10] of 115% and an EC50 [2] of 590 nM.

Molecule COC(=O)[C@H](Cc1ccccc1)NC(=O)c1cc(=O)c2c(OCc3ccc(Br)cc3)cccc2o1 has an EC50 [2] of 270 nM, a viability at 72 h, 10 µM [9] of 84% and an inhibition at 1 µM [5] of 6%. For the same molecule, the inhibition at 10 µM [6] was 7% and the inhibition at 1 µM [7] was 23%.

COC(=O)[C@H](Cc1c[nH]c2ccccc12)NC(=O)c1cc(=O)c2c(OCc3ccccc3Br)cccc2o1 gave an Imax [1] of 94%, an EC50 [2] of 600 nM and a viability at 72 h, 10 µM [9] of 88%. The “inhibition (INH)” value [4] was 94%, the inhibition at 1 µM [5] was 7% and the inhibition at 10 µM [6] was 5%. The inhibition at 1 µM [7] was 23%.

CC[C@@H](C)[C@H](NC(=O)c1cc(=O)c2c(OCc3ccccc3Br)cccc2o1)C(=O)N[C@H](C(=O)OC)C(C)C showed an Imax [1] of 85%, an EC50 [2] of 70 nM and a viability at 72 h, 20 µM [3] of 102%. For the same molecule, the “inhibition (INH)” value [4] was 85%, the inhibition at 1 µM [5] was 0% and the inhibition at 10 µM [6] was 0%. The inhibition at 1 µM [7] was 11%.
